Tests used:
Type in all cases: functional
Enterococcus faecalis = assay: Antimicrobial activity against Enterococcus faecalis ATCC 19433 assessed as reduction in microbial growth measured after 20 hrs by CLSI based broth microdilution method
Outline: (§1)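 Broth microdilution per CLSI in cation-adjusted Mueller-Hinton broth. Two-fold serial dilutions from 256 to 0.25 μg/mL, inoculum about 5 × 10⁵ CFU/mL. Read after 20 h at 37 °C. MIC is the lowest concentration with no visible growth. Run in duplicate.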

Staphylococcus aureus [1] = assay: Antimicrobial activity against Staphylococcus aureus ATCC 25923 assessed as reduction in microbial growth measured after 20 hrs by CLSI based broth microdilution method; outline: as §1
Staphylococcus aureus [2] = assay: Antimicrobial activity against Staphylococcus aureus ATCC 29213 assessed as reduction in microbial growth measured after 20 hrs by CLSI based broth microdilution method; outline: as §1
Streptococcus pneumoniae = assay: Antimicrobial activity against Streptococcus pneumoniae ATCC 49619 assessed as reduction in microbial growth measured after 20 hrs by CLSI based broth microdilution method
Klebsiella pneumoniae = assay: Antimicrobial activity against Klebsiella pneumoniae ATCC 700603 assessed as reduction in microbial growth measured after 20 hrs by CLSI based broth microdilution method; outline: as §1
Acinetobacter baumannii = assay: Antimicrobial activity against Acinetobacter baumannii ATCC 19606 assessed as reduction in microbial growth measured after 20 hrs by CLSI based broth microdilution method; outline: as §1
Pseudomonas aeruginosa = assay: Antimicrobial activity against Pseudomonas aeruginosa ATCC 27853 assessed as reduction in microbial growth measured after 20 hrs by CLSI based broth microdilution method; outline: as §1
Enterobacter cloacae = assay: Antimicrobial activity against Enterobacter cloacae ATCC 13047 assessed as reduction in microbial growth measured after 20 hrs by CLSI based broth microdilution method; outline: as §1
Escherichia coli = assay: Antimicrobial activity against Escherichia coli ATCC 25922 assessed as reduction in microbial growth measured after 20 hrs by CLSI based broth microdilution method; outline: as §1

| Compound | MIC (Enterococcus faecalis) [µg/mL] | MIC (Staphylococcus aureus [1]) [µg/mL] | MIC (Staphylococcus aureus [2]) [µg/mL] | MIC (Streptococcus pneumoniae) [µg/mL] | MIC (Klebsiella pneumoniae) [µg/mL] | MIC (Acinetobacter baumannii) [µg/mL] | MIC (Pseudomonas aeruginosa) [µg/mL] | MIC (Enterobacter cloacae) [µg/mL] | MIC (Escherichia coli) [µg/mL] |
| --- | --- | --- | --- | --- | --- | --- | --- | --- | --- |
| OC(CNCCNc1ccccc1C(F)(F)F)COCc1ccccc1C(F)(F)F (centres undefined) | > 256 | > 256 | 128 | 128 | > 256 | > 256 | > 256 | > 256 | > 256 |
| O=[N+]([O-])c1ccc(OCC(O)CNCCNc2ccccc2C(F)(F)F)cc1 (centres undefined) | 128 | 64 | 64 | 64 | > 256 | 128 | > 256 | 128 | 128 |
| OC(CNCCNc1ccc(-c2ccccc2)cc1)COc1ccc(C(F)(F)F)cc1 (centres undefined) | > 256 | > 256 | > 256 | > 256 | > 256 | > 256 | > 256 | > 256 | > 256 |
| O=[N+]([O-])c1ccc(OCC(O)CNCCNc2nccc(C(F)(F)F)n2)cc1 (centres undefined) | 256 | 256 | 128 | 128 | > 256 | > 256 | > 256 | > 256 | > 256 |
| OC(CNCCNc1ccccc1C(F)(F)F)COc1ccccc1C(F)(F)F (centres undefined) | 32 | 64 | 32 | 32 | > 256 | 64 | > 256 | 64 | 64 |
| OC(CNCCNc1ccccc1C(F)(F)F)COCc1cccc(C(F)(F)F)c1.OC(CNCCNc1ccccc1C(F)(F)F)COCc1cccc(C(F)(F)F)c1 (centres undefined) | > 256 | > 256 | 128 | 128 | > 256 | > 256 | > 256 | > 256 | > 256 |
| OC(CNCCNc1ccc(C(F)(F)F)cn1)COCc1ccccc1C(F)(F)F (centres undefined) | 128 | 64 | 64 | 64 | > 256 | 128 | > 256 | 128 | 128 |
| OC(CNCCNc1ccc(C(F)(F)F)cn1)COCc1cccc(C(F)(F)F)c1 (centres undefined) | 64 | 64 | 32 | 32 | > 256 | 128 | > 256 | 256 | 64 |
| O=[N+]([O-])c1ccc(OCC(O)CNCCNc2cccc(C(F)(F)F)n2)cc1 (centres undefined) | 128 | 128 | 64 | 32 | > 256 | 256 | > 256 | 256 | 256 |
| O=S(=O)(NCCNCC(O)COc1ccc(C(F)(F)F)cc1)c1ccccc1C(F)(F)F (centres undefined) | 64 | 64 | 64 | 32 | > 256 | 64 | > 256 | 128 | 64 |
| OC(CNCCNc1ccc(C(F)(F)F)cn1)CSCc1ccc(C(F)(F)F)cc1 (centres undefined) | 32 | 16 | 8 | 16 | > 256 | 32 | > 256 | 64 | 32 |
| OC(CNCCNc1ccc(C(F)(F)F)cn1)COCc1ccccc1 (centres undefined) | 256 | 256 | 128 | 128 | > 256 | 256 | > 256 | 256 | 256 |
| COC(=O)c1ccc(OCC(O)CNCCNc2nccc(C(F)(F)F)n2)cc1 (centres undefined) | > 256 | > 256 | > 256 | 256 | > 256 | > 256 | > 256 | > 256 | > 256 |
| COc1ccc(OCC(O)CNCCNc2nccc(C(F)(F)F)n2)cc1 (centres undefined) | > 256 | > 256 | > 256 | 256 | > 256 | > 256 | > 256 | > 256 | > 256 |
| OC(CNCCNc1ccccc1C(F)(F)F)COc1cccc(C(F)(F)F)c1 (centres undefined) | 16 | 32 | 32 | 16 | > 256 | 32 | > 256 | 32 | 32 |
| OC(CNCCNc1ccc(C(F)(F)F)cn1)COCc1ccc(C(F)(F)F)cc1 (centres undefined) | 32 | 32 | 32 | 16 | > 256 | 64 | > 256 | 128 | 128 |

| Compound | MIC (Enterococcus faecalis) [µg/mL] | MIC (Staphylococcus aureus [1]) [µg/mL] | MIC (Staphylococcus aureus [2]) [µg/mL] | MIC (Streptococcus pneumoniae) [µg/mL] | MIC (Klebsiella pneumoniae) [µg/mL] | MIC (Acinetobacter baumannii) [µg/mL] | MIC (Pseudomonas aeruginosa) [µg/mL] | MIC (Enterobacter cloacae) [µg/mL] | MIC (Escherichia coli) [µg/mL] |
| --- | --- | --- | --- | --- | --- | --- | --- | --- | --- |
| O=[N+]([O-])c1ccc(OCC(O)CNCCNc2cc(C(F)(F)F)ccn2)cc1 (centres undefined) | 128 | 128 | 128 | 64 | > 256 | > 256 | > 256 | 256 | > 256 |
| O=[N+]([O-])c1ccc(OCC(O)CNCCNc2ccc(F)cn2)cc1 (centres undefined) | > 256 | > 256 | > 256 | > 256 | > 256 | > 256 | > 256 | > 256 | > 256 |
| OC(CNCCSc1ccccc1C(F)(F)F)COc1ccc(C(F)(F)F)cc1 (centres undefined) | 8 | 16 | 8 | 4 | > 256 | 32 | > 256 | 128 | 16 |
| O=[N+]([O-])c1ccc(OCC(O)CNCCNc2ccc(C(F)(F)F)cn2)cc1 (centres undefined) | 128 | 32 | 32 | 64 | > 256 | 128 | > 256 | 128 | 128 |
| O=[N+]([O-])c1ccc(OCC(O)CNCCNc2ncccn2)cc1 (centres undefined) | > 256 | > 256 | > 256 | > 256 | > 256 | > 256 | > 256 | > 256 | > 256 |
| OC(CNCCNc1ccc(C(F)(F)F)cc1)COc1ccc(C(F)(F)F)cc1 (centres undefined) | 32 | 64 | 32 | 8 | > 256 | 256 | > 256 | 256 | 128 |
| O=[N+]([O-])c1ccc(NCCNCC(O)COCc2ccc(C(F)(F)F)cc2)nc1 (centres undefined) | 128 | 128 | 64 | 64 | 256 | 128 | > 256 | 128 | 128 |
| N#Cc1ccc(OCC(O)CNCCNc2ccccc2C(F)(F)F)cc1 (centres undefined) | > 256 | > 256 | 128 | 128 | > 256 | > 256 | > 256 | > 256 | > 256 |
| O=[N+]([O-])c1ccc(OCC(O)CNCCNc2ncc(C(F)(F)F)cn2)cc1 (centres undefined) | > 256 | 256 | 256 | 128 | > 256 | > 256 | > 256 | > 256 | > 256 |
| OC(CNCCNc1nccc(C(F)(F)F)n1)COc1ccccc1 (centres undefined) | > 256 | > 256 | > 256 | 128 | > 256 | > 256 | > 256 | > 256 | > 256 |
| OC(CNCCNc1nccc(C(F)(F)F)n1)COc1ccc(C(F)(F)F)cc1 (centres undefined) | 64 | 64 | 64 | 32 | > 256 | 128 | > 256 | > 256 | > 256 |
| O=[N+]([O-])c1ccc(OCC(O)CNCCNc2ncccc2C(F)(F)F)cc1 (centres undefined) | 256 | 128 | 128 | 64 | > 256 | > 256 | > 256 | > 256 | > 256 |
| OC(CNCCNc1nccc(C(F)(F)F)n1)COc1ccc(F)cc1 (centres undefined) | > 256 | > 256 | 256 | 128 | > 256 | > 256 | > 256 | > 256 | > 256 |
| OC(CNCCNc1nccc(C(F)(F)F)n1)COc1ccc(F)c(F)c1 (centres undefined) | 256 | 256 | 256 | 64 | > 256 | 256 | > 256 | 256 | 128 |
| OC(CNCCNc1ccc(C(F)(F)F)cn1)CNc1ccc(C(F)(F)F)cc1 (centres undefined) | 16 | 32 | 32 | 16 | > 256 | 32 | > 256 | 64 | 64 |

From ChEMBL document CHEMBL6071151, “Discovery of Inhibitors Targeting Protein-Protein Interaction between Bacterial RNA Polymerase and NusG as Novel Antimicrobials” (J Med Chem, 2024)
